Measurements reported in ChEMBL document CHEMBL4261600 (Eur J Med Chem, 2018).

Key:
[1] = Antiproliferative activity against human MEC1 cells after 72 hrs by Celltiter-Glo assay; format: functional; settings: MEC1, 72 h
How it was run: (§1)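 Cells seeded at 3000/well in 96-well plates, exposed to serially diluted compound for 72 h at 37 °C, 5% CO2. Viability read by CellTiter-Glo luminescence and normalized to DMSO control. GI50 derived from curve fit, mean of three independent measurements. Culture media: DMEM/10% FBS for adherent lines; IMDM for MV4-11 and MEC-1/2; RPMI 1640 for suspension lines and CHL.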

[2] = Antiproliferative activity against Chinese hamster CHL cells after 72 hrs by Celltiter-Glo assay; settings: Cricetulus griseus
[3] = system: MV4-11; test: Antiproliferative activity against human MV4-11 cells after 72 hrs by Celltiter-Glo assay; format: functional; settings: MV4-11, 72 h; how it was run: as §1
[4] = molecular target: CDK9/Cyclin K (Homo sapiens, UniProt P50750); test: Inhibition of CDK9/Cyclin K (unknown origin) using PDKtide as substrate incubated at 37 degreeC for 1 hr followed by incubation at room temperature for 5 mins by ADP-Glo reagent based luminescence assay; format: protein-complex assay
Sequence of CDK9/Cyclin K (P50750 whole entry): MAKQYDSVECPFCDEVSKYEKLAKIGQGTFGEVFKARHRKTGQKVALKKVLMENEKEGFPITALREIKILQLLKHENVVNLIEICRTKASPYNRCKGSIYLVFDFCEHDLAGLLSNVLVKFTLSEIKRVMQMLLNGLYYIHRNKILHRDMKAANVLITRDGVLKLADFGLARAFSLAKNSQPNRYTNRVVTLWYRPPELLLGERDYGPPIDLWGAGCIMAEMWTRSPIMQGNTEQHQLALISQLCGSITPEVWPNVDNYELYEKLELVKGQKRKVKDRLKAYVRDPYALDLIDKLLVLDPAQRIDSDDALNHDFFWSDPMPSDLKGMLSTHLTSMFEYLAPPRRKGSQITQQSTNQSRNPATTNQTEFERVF
Sequence of CDK9/Cyclin K (O75909 whole entry, further chain): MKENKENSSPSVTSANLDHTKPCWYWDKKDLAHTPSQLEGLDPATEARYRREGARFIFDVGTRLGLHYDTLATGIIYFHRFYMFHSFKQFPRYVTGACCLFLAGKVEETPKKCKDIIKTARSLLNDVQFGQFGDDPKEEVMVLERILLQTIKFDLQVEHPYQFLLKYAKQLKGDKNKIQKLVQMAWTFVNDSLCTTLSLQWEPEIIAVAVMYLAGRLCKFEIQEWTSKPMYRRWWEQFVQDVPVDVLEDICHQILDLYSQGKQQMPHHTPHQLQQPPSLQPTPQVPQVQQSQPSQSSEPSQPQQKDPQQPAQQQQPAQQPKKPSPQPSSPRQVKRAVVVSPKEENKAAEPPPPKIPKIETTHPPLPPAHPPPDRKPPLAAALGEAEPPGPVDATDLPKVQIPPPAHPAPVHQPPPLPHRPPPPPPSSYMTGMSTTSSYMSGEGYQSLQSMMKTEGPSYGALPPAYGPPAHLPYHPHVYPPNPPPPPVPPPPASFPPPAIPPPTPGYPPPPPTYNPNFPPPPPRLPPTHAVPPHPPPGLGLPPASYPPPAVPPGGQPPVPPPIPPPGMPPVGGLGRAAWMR

Structure (SMILES) | GI50 [3] [nM] | IC50 [4] [nM] | GI50 [1] [nM] | GI50 [2] [nM]
O=C(Nc1cc(-c2csc(NCC3CCOCC3)n2)c(Cl)cn1)c1ccc(F)cc1 | 550 | 2300 | 3600 | 930
COCCNc1cc(-c2csc(NCC3CCOCC3)n2)c(Cl)cn1 | > 10000 | 1040 | > 10000 | > 10000
COC[C@@H](C)N[C@H]1CC[C@H](Nc2cc(-c3csc(NCC4CCOCC4)n3)c(Cl)cn2)CC1 | 140 | 733 | 310 | 1100
COCCN[C@H]1CC[C@H](Nc2cc(-c3csc(SCC4CCOCC4)n3)c(Cl)cn2)CC1 | 340 | 14 | 800 | 5600
COCCN[C@H]1CC[C@H](Nc2cc(-c3csc(NCC4CCCCC4)n3)c(Cl)cn2)CC1 | 820 | 27 | 850 | 8000
Clc1cnc(Nc2ccccc2)cc1-c1csc(NCC2CCOCC2)n1 | > 10000 | 238 | > 10000 | > 10000
COC[C@H](C)N[C@H]1CC[C@H](Nc2cc(-c3csc(NCC4(C#N)CCOCC4)n3)c(Cl)cn2)CC1 | 121 | 10 | 537 | 1250
O=C(N[C@H]1CC[C@H](Nc2cc(-c3csc(NCC4CCOCC4)n3)c(Cl)cn2)CC1)C1CC1 | > 10000 | 150 | > 10000 | > 10000
COC[C@@H](C)N[C@H]1CC[C@H](Nc2cc(-c3csc(NCC4(C#N)CCOCC4)n3)c(Cl)cn2)CC1 [TAMBICICLIB] | 14 | 9 | 47 | 1100
CC(=O)N[C@H]1CC[C@H](Nc2cc(-c3csc(NCC4CCOCC4)n3)c(Cl)cn2)CC1 | 3600 | 101 | > 10000 | > 10000
COCCN[C@H]1CC[C@H](Nc2cc(-c3csc(NCC4C5CC6CC(C5)CC4C6)n3)c(Cl)cn2)CC1 (some centres undefined) | 3460 | 94 | 6310 | 2040

Continued, in another order:

GI50 [3] [nM] | IC50 [4] [nM] | Structure (SMILES) | GI50 [1] [nM] | GI50 [2] [nM]
493 | 90 | COCCN[C@H]1CC[C@H](Nc2cc(-c3csc(NCC4CCOC4)n3)c(Cl)cn2)CC1 (some centres undefined) | 883 | > 10000
2160 | 80 | COCCN[C@H]1CC[C@H](Nc2cc(-c3csc(NCC4CCCC4)n3)c(Cl)cn2)CC1 | 2940 | > 10000
1090 | 12 | COCCCN[C@H]1CC[C@H](Nc2cc(-c3csc(NCC4CCOCC4)n3)c(Cl)cn2)CC1 | 2610 | 2030
170 | 2 | COCCN[C@H]1CC[C@H](Nc2cc(-c3csc(NCC4CCOCC4)n3)c(Cl)cn2)CC1 | 1240 | 534
740 | 96 | COCCN[C@H]1CC[C@H](Nc2cc(-c3csc(NCC4CC4)n3)c(Cl)cn2)CC1 | 890 | 1400
